Key:
[1] = Inhibition of advanced glycation end-products formation after 14 days by spectrofluorimetry; type: physicochemical
How it was run: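 Glycation end-product formation measured by an established literature method. Fluorescent reaction products read spectrofluorometrically after a 14-day incubation. Aminoguanidine served as the positive control. Triplicate experiments, reported as mean ± SD. IC50 calculated from the dose–inhibition curve.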

[2] = biological target: Aldo-keto reductase family 1 member B1 (Rattus norvegicus, UniProt P07943); assay: Inhibition of Sprague-Dawley rat lens aldose reductase

SMILES	IC50 [1] [µM]	IC50 [2] [µM]
CC(/C=C1\SC(=S)N(CC(=O)O)C1=O)=C\c1ccccc1	> 50	–
C/C=C/C#CC#C[C@H](O)CCO [GYMNASTERKOREAYNE A]	> 50	> 30
O=C(/C=C/c1ccc(O)c(O)c1)O[C@@H]1C[C@](O)(C(=O)O)C[C@@H](OC(=O)/C=C/c2ccc(O)c(O)c2)[C@H]1O	6.6	–
O=C(/C=C/c1ccc(O)c(O)c1)O[C@H]1[C@H](O)C[C@](O)(C(=O)O)C[C@H]1OC(=O)/C=C/c1ccc(O)c(O)c1	6.4	2.3
C=CCc1ccc(O[C@@H]2O[C@H](CO)[C@@H](O)[C@H](O)[C@H]2O)c(OC)c1 [CITRUSIN C]	> 50	> 30
CC[C@H](CC[C@@H](C)[C@H]1CC[C@H]2[C@@H]3CC=C4C[C@@H](O[C@@H]5O[C@H](CO)[C@@H](O)[C@H](O)[C@H]5O)CC[C@]4(C)[C@H]3CC[C@]12C)C(C)C [SITOGLUSIDE]	> 50	> 30
COc1cc(-c2oc3cc(O)cc(O)c3c(=O)c2O[C@@H]2O[C@H](CO)[C@@H](O)[C@H](O)[C@H]2O)ccc1O (stereo in doubt; 7)	44.4	9.3
CC1=CC[C@H](O)[C@]2(C)[C@H]1[C@@H](O[C@@H]1O[C@H](CO)[C@@H](O)[C@H](O)[C@H]1O)[C@H](C(C)(C)O)C[C@H]2OC(=O)/C=C/c1ccc(O)cc1	> 50	> 30
O=c1c(O[C@@H]2OC[C@H](O)[C@H](O)[C@H]2O)c(-c2ccc(O)c(O)c2)oc2cc(O)cc(O)c12 [GUAJAVERIN]	9	0.32
CC[C@H](/C=C/[C@@H](C)[C@H]1CC[C@H]2C3=CC[C@H]4C[C@@H](O)CC[C@]4(C)[C@H]3CC[C@]12C)C(C)C	> 50	> 30
C[C@@H]1O[C@@H](OC[C@H]2O[C@@H](Oc3c(-c4ccc(O)cc4)oc4cc(O)cc(O)c4c3=O)[C@H](O)[C@@H](O)[C@@H]2O)[C@H](O)[C@H](O)[C@H]1O [NICOTIFLOROSIDE]	> 50	11.3
C=C(CO[C@@H]1O[C@H](CO)[C@@H](O)[C@H](O)[C@H]1O)[C@H]1Oc2cc(C(C)=O)c(O)cc2[C@@H]1OC	> 50	> 30
CC1=CC[C@@H](O)[C@]2(C)[C@@H](OC(=O)/C=C/c3ccc(O)cc3)C[C@@H](C(C)C)[C@@H](O[C@@H]3O[C@H](CO)[C@@H](O)[C@H](O)[C@H]3O)[C@@H]12	> 50	> 30
N=C(N)NN [PIMAGEDINE]	966	> 30
O=C(/C=C/c1ccc(O)c(O)c1)O[C@@H]1C[C@](O)(C(=O)O)C[C@@H](O)[C@H]1O [CHLOROGENIC ACID]	> 50	0.95
COc1cc(-c2oc3cc(O)cc(O)c3c(=O)c2O[C@@H]2O[C@H](CO[C@@H]3O[C@@H](C)[C@H](O)[C@@H](O)[C@H]3O)[C@@H](O)[C@H](O)[C@H]2O)ccc1O [NARCISSIN]	> 50	12.1
C=CCCCCC/C=C/[C@H](O)C#CC#C[C@@H](O)[C@H](C)O [GYMNASTERKOREAYNE E]	> 50	> 30
C/C=C/C#CC#CCCCO[C@@H]1O[C@H](CO)[C@@H](O)[C@H](O)[C@H]1O	> 50	> 30
O=c1c(O[C@@H]2O[C@H](CO)[C@@H](O)[C@H](O)[C@H]2O)c(-c2ccc(O)c(O)c2)oc2cc(O)cc(O)c12 [ISOQUERCETIN]	9.2	4.4

From ChEMBL document CHEMBL2010655, “Chemical constituents from the aerial parts of Aster koraiensis with protein glycation and aldose reductase inhibitory activities” (J Nat Prod, 2012)
